The test system of series [1] is HEK293T cells. In words: CellTiter-Glo acute cell death counterscreen. In kind it is cell-based. The following applies: 1 hour; at the highest concentration tested of 45.8 μM. On the technique in general: Cellular ATP, detected with luciferase, serves as a proxy for viable cell number.
In series [2] the test system is HDAC class I and II activity in HeLa cells. Briefly: HDAC-Glo I/II cellular assay in HeLa cells. In kind it is cell-based. The following applies: qHTS; 1 hour; active = CRC class 1 and 2 and AUC>100. (In general: Quantitative high-throughput screening tests each substance at several concentrations.)
Series [3] deals with Recombinant human HDAC1 enzyme (Homo sapiens, UniProt Q13547). In words: HDAC-Glo I/II enzymatic assay. The following applies: for Activity outcome in HDAC1 enzymatic HDAC-Glo I/II assay: qHTS, 11 concentrations, active = CRC class 1 and 2 and AUC>100. Format: biochemical.
Series [4] relates to HDAC class I and II activity in HEK293T cells. In words: HDAC-Glo I/II cellular assay in HEK293T cells. In kind it is cell-based. The following applies: qHTS, 1 hour, active = CRC class 1 and 2 and AUC>100.
The nature of series [5]: Fluorescence counterscreen. The following applies: excited at 450 nm, emission 500–750 nm; 610 nm channel of NanoBRET. Format: physicochemical. The essentials: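 Cell-free scan: test compound pinned into wells of growth medium alone (final DMSO 0.28 %), no cells or tracer added. Wells excited at 450 nm and emission read every 10 nm across 500–750 nm to build a full spectrum, flagging intrinsic fluorescence near the 610 nm NanoBRET acceptor channel.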
(In general: Counterscreens check selectivity or assay interference.)

Series [6] has as its target HDAC1-NanoLuc fusion protein (Homo sapiens, UniProt Q13547). In words: HDAC1 NanoBRET target engagement assay in HEK293T cells. Format: binding. The following applies: for Activity outcome in NanoBRET (HDAC1 engagement, displacement of SAHA tracer): HEK293T, 28.9 μM to 0.49 nM, active = CRC class 1 and 2 and AUC>100.
For series [7], the system named is isolated HDAC1. The following applies: read-out: reported IC50 against isolated HDAC1; cited from earlier work.

Like-named read-outs stand apart in the source and are kept apart here.

Chain of HDAC1-NanoLuc fusion protein (Q13547 whole entry, the tested form may be a part): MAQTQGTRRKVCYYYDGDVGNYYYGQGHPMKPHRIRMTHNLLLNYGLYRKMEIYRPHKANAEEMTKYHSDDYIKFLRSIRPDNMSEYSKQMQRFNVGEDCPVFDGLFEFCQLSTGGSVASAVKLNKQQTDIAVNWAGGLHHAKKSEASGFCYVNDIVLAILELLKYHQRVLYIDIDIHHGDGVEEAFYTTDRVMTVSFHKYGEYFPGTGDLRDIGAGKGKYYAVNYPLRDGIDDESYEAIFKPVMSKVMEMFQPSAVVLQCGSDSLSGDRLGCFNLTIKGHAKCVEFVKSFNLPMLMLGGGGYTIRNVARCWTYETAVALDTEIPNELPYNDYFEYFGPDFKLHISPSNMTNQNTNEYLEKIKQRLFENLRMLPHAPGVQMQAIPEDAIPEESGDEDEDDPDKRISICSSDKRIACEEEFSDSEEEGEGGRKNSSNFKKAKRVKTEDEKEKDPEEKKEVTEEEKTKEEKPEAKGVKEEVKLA
Chain of Recombinant human HDAC1 enzyme (Q13547 whole entry): as the sequence (Q13547 whole entry, the tested form may be a part) above

With `CCS(=O)(=O)N1CCN(c2ccc(Nc3ncc(C(N)=O)c(NC4CC4)n3)cc2)CC1` [Cerdulatinib], in series [1], the “Acute effect on HEK293T cell viability (CellTiter-Glo)” value was “reduced HEK293T cell viability”.
For `Nc1cc(F)ccc1NC(=O)c1ccc(CNC(=O)/C=C/c2cccnc2)cc1` [Chidamide], in series [2], the “Activity outcome in HeLa cellular HDAC-Glo I/II assay” value is given as “relatively weak activity (below the activity cutoff)”. For the same molecule, the “Activity outcome in HDAC1 enzymatic HDAC-Glo I/II assay” value in series [3] is given as “active”. The “Activity outcome in HEK293T cellular HDAC-Glo I/II assay” value in series [4] is reported as “relatively weak activity (below the activity cutoff)”.
With `Nc1ccc2c(c1)CN1C(=O)c3ccccc3C1=N2` [Daniquidone], in series [3], the half-inhibitory concentration (IC50) (commonly the midpoint of a concentration-inhibition curve) amounted to 2100 ± 600 nM. Besides, in series [3] (read-out: % Efficacy, HDAC-Glo: HDAC1), the Emax was 92%. The Intrinsic fluorescence result in series [5] is “fluorescence over the 500–750 nm range”.
Consider `Nc1ccccc1NC(=O)c1ccc(CNC(=O)OCc2cccnc2)cc1` [Entinostat], for which the “Activity outcome in HeLa cellular HDAC-Glo I/II assay” value in series [2] is “relatively weak activity (below the activity cutoff)”. For the same molecule, the “Activity outcome in HDAC1 enzymatic HDAC-Glo I/II assay” value in series [3] is reported as “active”. In addition, in series [4], the “Activity outcome in HEK293T cellular HDAC-Glo I/II assay” value is on record as “relatively weak activity (below the activity cutoff)”.
As for `C=C1CN(Cc2ccc(C(=O)Nc3ccccc3N)cc2)C(=O)c2ccccc21` [MI 192], the “Activity outcome in HeLa cellular HDAC-Glo I/II assay” value in series [2] is “relatively weak activity (below the activity cutoff)”. In addition, the “Activity outcome in NanoBRET (HDAC1 engagement, displacement of SAHA tracer)” value in series [6] is on record as “engage HDAC1 in cells”. Further, the “Activity outcome in HDAC1 enzymatic HDAC-Glo I/II assay” value in series [3] is on record as “active”. Also, the IC50 is 80 nM in series [3] (read-out: IC50 in the enzymatic assay (HDAC1), HDAC-Glo I/II, Epigenetic-Focused collection) and 4800 nM in series [7]. Further, the “Activity outcome in HEK293T cellular HDAC-Glo I/II assay” value in series [4] is reported as “relatively weak activity (below the activity cutoff)”.
On to `O=C(Nc1cccc(Cl)c1)Nc1ncc(CCNc2ncnc3ccsc23)s1` [SNS-314], for which the “Acute effect on HEK293T cell viability (CellTiter-Glo)” value in series [1] was “acute cell death”. In series [6], half-maximal inhibition (IC50) required 549 nM and the “Activity outcome in NanoBRET (HDAC1 engagement, displacement of SAHA tracer)” value is listed as “engagement”.
Turning to `Cc1ccc(NC(=O)CCCCCC(=O)Nc2ccccc2N)cc1` [TC-H-106], in series [2], the “Activity outcome in HeLa cellular HDAC-Glo I/II assay” value was “relatively weak activity (below the activity cutoff)”. Besides, in series [3], the “Activity outcome in HDAC1 enzymatic HDAC-Glo I/II assay” value is recorded as “active”. Besides, the results for the “Activity outcome in HEK293T cellular HDAC-Glo I/II assay” value in series [4] and in series [4] (listed as TC-H 106) were “relatively weak activity (below the activity cutoff)” and “either inactive or did not pass the activity cutoff”, respectively.
`CC(=O)Nc1ccc(C(=O)Nc2ccccc2N)cc1` [Tacedinaline]: the “Activity outcome in HeLa cellular HDAC-Glo I/II assay” value in series [2] was “relatively weak activity (below the activity cutoff)”. Besides, the “Activity outcome in HDAC1 enzymatic HDAC-Glo I/II assay” value in series [3] is “active”.

The values are drawn from article PMC7848789 (SLAS discovery : advancing life sciences R & D, 2019).
